Ends that are not written are not given here.
System: mice with DSS-induced acute colitis
Experiment: Treatment of DSS-induced acute colitis in mice
Format: in vivo, C57BL/6 J mice
Conditions: oral, daily, 7 days; Ac2-26 95.2 μg/kg; ATTN 35 mg/kg
Outline: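 Acute colitis induced in C57BL/6 J mice by 3% (w/v) DSS in drinking water for 7 days. Colitis mice were randomized into 4 groups and dosed daily by oral gavage with one of: saline, free peptide, peptide-free carrier nanoparticles (35 mg/kg), or peptide-loaded nanoparticles (35 mg/kg). Peptide dose was 95.2 μg/kg in every peptide-containing formulation.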

For “Ac2-26: pro-resolving peptide Ac2-26, synthesized by ChinaPeptides Co., Ltd. (Ac-AMVSEFLKQAWFIENEEQEYVQTVK; UniProt P04083 2-26, looked up, fragment)”, the “depletion of goblet cells (PAS staining)” value was “no beneficial effects”.

— article PMC9939322 (Acta Pharmaceutica Sinica. B, 2022)
